We go through 37 sequences from the array DNA melting data of Ke et al. (doi:10.1101/2024.01.08.574731).

Data set [1] can be described thus: folding enthalpy; higher = less favourable; fluorescence melt of hairpins on a sequencing array, two-state fit. To be noted: sodium 0.088 M. In outline:
(§1)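 Library hairpins on a sequenced MiSeq flow cell carried annealed Cy3 and quencher oligos, and their Cy3 fluorescence was imaged in 50 mM Na-HEPES pH 8.0 with 25 mM NaCl, in 2.5 °C steps up to 60 °C. Signals were normalised to Cy3 before quenching and to control constructs. Melting temperature and folding enthalpy were obtained from bootstrapped two-state fits, combined by inverse-variance weighting across four replicates, and the fitted temperatures were then raised by 9.35 °C to match UV melts.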

The nature of data set [2]: melting temperature; fluorescence melt of hairpins on a sequencing array, two-state fit, raised by 9.35 °C to match UV melts. To be noted: sodium 0.088 M. In short, it runs like this: as §1

In the case of GGGGAACGAAAGTTGCCC (((.(((....))).))), in data set [1], the folding enthalpy was -39.1 kcal/mol. Moreover, in data set [2], the Tm came out at 64 °C.
The matching figures for TATGTGAAAACATA (((((....))))): -12.4 kcal/mol and 35.3 °C.
For GCGGAGCGAAAGCCCTGC ((.(.((....)).).)) the same measures were -10.6 kcal/mol and 43.7 °C.
The matching figures for GAATGCGAAAGCAGCTTC ((((((....)))..))): -23 kcal/mol and 39.7 °C.
On to GGTCGGGGAAACCTGGCC ((.(.((....)).).)), for which, in data set [1], the folding enthalpy is -28.7 kcal/mol. In addition, the Tm in data set [2] amounted to 48.4 °C.
For GATCTTCTGCAAGATC ((((((....)))))) the same measures were -22 kcal/mol and 42.9 °C.
With GGTCGACGAAAGTCAACC (((.(((....))).))), the folding enthalpy in data set [1] is -32.2 kcal/mol. Also, the Tm in data set [2] came out at 49.9 °C.
As to GTCACCCGAAAGGGAGAC (((.(((....))).))), the folding enthalpy in data set [1] is -33.6 kcal/mol. Besides, the Tm in data set [2] was 57.2 °C.
The matching figures for GCGGCCTCCCGC ((((....)))): -22.3 kcal/mol and 56.3 °C.
Consider GAAATGCGAAAGCATTC (((.(((....)))))), for which the folding enthalpy in data set [1] is -10.9 kcal/mol. In data set [2], the Tm turned out to be 45.6 °C.
For GATCTTATAAAAGATC ((((((....)))))), the folding enthalpy in data set [1] was -25.5 kcal/mol. The Tm in data set [2] is 40 °C.
For GATCTGGTGCCAGATC ((((((....)))))) the same measures were -46.6 kcal/mol and 52.2 °C.
For GCTCATCCGAAAGGAAGC (((..(((....)))))) the same measures were -11.2 kcal/mol and 29.8 °C.
For GCGCCCGAAAGGGGACGC ((((((....)))..))) the same measures were -19.6 kcal/mol and 62.2 °C.
GGCTTGGGAAACCAAGTC (.(((((....))))).): in data set [1], the folding enthalpy is -29.4 kcal/mol. Moreover, the Tm in data set [2] came to 52.4 °C.
Consider GATCTGCATCAGATC ((((((...)))))), for which, in data set [1], the folding enthalpy was -30.6 kcal/mol. Further, the Tm in data set [2] stood at 47.8 °C.
For AAGCGGAAACGCTT (((((....))))), the folding enthalpy in data set [1] is -17.5 kcal/mol. In addition, the Tm in data set [2] came out at 57.3 °C.
The matching figures for GCGTCAGGAAACCGACGC (((((.(....).))))): -32.9 kcal/mol and 58.6 °C.
For GCACAGCGAAAGCAATGC (((..((....))..))) the same measures were -10.9 kcal/mol and 37.3 °C.
For GTCCGAGGAAACCCGGAC (((((.(....).))))) the same measures were -40.5 kcal/mol and 53.2 °C.
Turning to GATCGACAACTCGATC ((((((....)))))), the folding enthalpy in data set [1] was -33.8 kcal/mol. In addition, the Tm in data set [2] turned out to be 48.5 °C.
Take GCTGTGCGAAAGCTCTGC ((.(.((....)).).)): the folding enthalpy in data set [1] was -22.1 kcal/mol. Besides, the Tm in data set [2] amounted to 44.6 °C.
For GCGTCCGAAAGGAGTCGC ((((((....)))..))) the same measures were -22.9 kcal/mol and 49.5 °C.
For GATCGGTTGCCGATC ((((((...)))))) the same measures were -28.6 kcal/mol and 59.1 °C.
For GACGACGAAAGTCGCGTC ((((((....)))..))) the same measures were -10.6 kcal/mol and 49.9 °C.
Turning to GCAGTGCGAAAGCCCCGC ((.(.((....)).).)), the folding enthalpy in data set [1] was -10.3 kcal/mol. Besides, in data set [2], the Tm is 41.1 °C.
For GAGTAAGGAAACCTACTC (((((.(....).))))) the same measures were -26.6 kcal/mol and 33.2 °C.
For CGTAACCGGAAACGGACG (((..(((....)))))) the same measures were -15.2 kcal/mol and 34 °C.
For the sequence GCTATGCGAAAGCGTGGC ((.(.((....)).).)), in data set [1], the folding enthalpy is -26.1 kcal/mol. In data set [2], the Tm is 53.5 °C.
The matching figures for GCTGTCGGAAACGATAGC (((.(((....))).))): -57.3 kcal/mol and 53.4 °C.
The matching figures for GAATCCCGAAAGGGGTTC (((.(((....))).))): -33.9 kcal/mol and 58.1 °C.
For GAACACGAAAGTGCGTTC ((((((....)))..))) the same measures were -13 kcal/mol and 31.2 °C.
Take GTGTGCGAAAGCAAGCAC ((((((....)))..))): in data set [1], the folding enthalpy was -18.9 kcal/mol. For the same sequence, the Tm in data set [2] amounted to 43.5 °C.
For GGCGGTGGAAACGTCGCC ((((..(....)..)))) the same measures were -33.8 kcal/mol and 53.9 °C.
The matching figures for GGCTGTGGAAACATGGCC (((..((....))..))): -32.6 kcal/mol and 49.5 °C.
For the sequence GATCATTACAATGATC ((((((....)))))), in data set [1], the folding enthalpy was -37.9 kcal/mol. Also, the Tm in data set [2] was determined as 49.7 °C.
Take GGTGTAGCGAAAGCTACC (((..(((....)))))): the folding enthalpy in data set [1] was -9.3 kcal/mol. In addition, the Tm in data set [2] was determined as 49.1 °C.
